Assay results: ChEMBL document CHEMBL1130216, “Design, synthesis, and dopamine receptor modulating activity of diketopiperazine peptidomimetics of L-prolyl-L-leucylglycinamide” (J Med Chem, 1997)
Where a SMILES comes first, the peptide text is derived from it.

Key:
[1] = target: D(2) dopamine receptor (Bos taurus) (UniProt P20288); experiment: Percentage of receptor in the high affinity form for the compound to Dopamine receptor D2 in presence of Gpp(NH)p; assay type: functional
Method in brief: (§1)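 Bovine striatal membranes (150-200 µg protein) were incubated with 0.2 nM [3H]spiroperidol and varying N-propylnorapomorphine, with or without 100 µM Gpp(NH)p and 100 nM peptidomimetic, plus 50 nM ketanserin, for 1 h at 22 °C, then GF/B filtered. Nonspecific binding was set with 1.0 µM (+)-butaclamol. A two-site fit gave high/low-affinity fractions; Ki values came via Cheng-Prusoff. Mean ± SEM of 3-4 experiments.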

[2] = target: D(2) dopamine receptor (Bos taurus) (UniProt P20288); experiment: Percentage of receptor in the low affinity form for the compound to Dopamine receptor D2 in presence of Gpp(NH)p; assay type: functional; method in brief: as §1
[3] = target: D(2) dopamine receptor (Bos taurus) (UniProt P20288); experiment: Percentage of receptor in the high affinity form for the compound to Dopamine receptor D2 in absence of Gpp(NH)p; assay type: functional; method in brief: as §1
[4] = target: D(2) dopamine receptor (Bos taurus) (UniProt P20288); experiment: Percentage of receptor in the low affinity form for the compound to Dopamine receptor D2 in absence of Gpp(NH)p; assay type: functional; method in brief: as §1
[5] = target: D(2) dopamine receptor (Bos taurus) (UniProt P20288); experiment: Percentage of receptor in the high affinity form for the compound in absence of Gpp(NH)p (Pre treated with 1 uM) to Dopamine receptor D2
[6] = target: D(2) dopamine receptor (Bos taurus) (UniProt P20288); experiment: Percentage of receptor in the low affinity form for the compound to Dopamine receptor D2 in presence of Gpp(NH)p (pre treated with 1 uM)
[7] = target: D(2) dopamine receptor (Bos taurus) (UniProt P20288); experiment: Percentage of receptor in the low affinity form for the compound in absence of Gpp(NH)p (Pre treated with 1 uM) to Dopamine receptor D2
[8] = target: D(2) dopamine receptor (Bos taurus) (UniProt P20288); experiment: Percentage of receptor in the high affinity form for the compound to Dopamine receptor D2 in presence of Gpp(NH)p (pre treated with 1 uM); assay type: functional

Chain of D(2) dopamine receptor (Bos taurus) (P20288 whole entry): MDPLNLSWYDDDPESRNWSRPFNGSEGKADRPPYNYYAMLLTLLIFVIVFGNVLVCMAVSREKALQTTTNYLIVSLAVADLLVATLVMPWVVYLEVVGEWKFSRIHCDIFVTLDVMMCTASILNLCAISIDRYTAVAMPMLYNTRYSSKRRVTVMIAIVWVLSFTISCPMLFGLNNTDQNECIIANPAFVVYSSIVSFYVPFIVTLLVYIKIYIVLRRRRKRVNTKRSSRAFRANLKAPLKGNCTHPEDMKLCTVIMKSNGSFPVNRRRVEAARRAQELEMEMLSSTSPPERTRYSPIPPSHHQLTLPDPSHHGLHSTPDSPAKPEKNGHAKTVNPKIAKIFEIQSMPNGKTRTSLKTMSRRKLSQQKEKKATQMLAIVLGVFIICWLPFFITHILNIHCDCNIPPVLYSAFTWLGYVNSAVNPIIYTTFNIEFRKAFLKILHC

| Structure (SMILES) | RH [1] | RL [2] | RH [3] | RL [4] | RH [5] | RL [6] | RL [7] | RH [8] |
| --- | --- | --- | --- | --- | --- | --- | --- | --- |
| NC(=O)CN1CC[C@@H](N2CC(=O)N3CCC[C@H]3C2=O)C1=O | 22% | 78% | 46% | 55% | – | – | – | – |
| CC(C)C[C@@H](C(=O)NCC(N)=O)N1CC(=O)N2CCC[C@H]2C1=O | 18.8% | 81.2% | 56.2% | 43.8% | – | – | – | – |
| CC(C)C[C@H](NC(=O)[C@@H]1CCCN1)C(=O)NCC(N)=O (H-Pro-Leu-Gly-NH2) | 19% | 82% | 49% | 51% | 61% | 72% | 41% | 32% |
| NC(=O)[C@H]1CS[C@@H]2C[C@@H](N3CC(=O)N4CCC[C@H]4C3=O)C(=O)N12 | 18.5% | 81.5% | 49% | 51% | – | – | – | – |
